Broadly, the inhibition is the relative decrease from the control value, in per cent.

Structures are written as SMILES.

Experiment [1] has as its target Interleukin-1 receptor-associated kinase 1 (Homo sapiens) (UniProt P51617). The experiment can be described thus: Inhibition of IRAK1 at 1 uM.
Experiment [2] concerns the target Mitogen-activated protein kinase kinase kinase 1 (Homo sapiens) (UniProt Q13233). In words: Inhibition of MAP3K1 at 1 uM.
Experiment [3] concerns the target Mitogen-activated protein kinase kinase kinase 10 (Homo sapiens) (UniProt Q02779). In words: Inhibition of MLK2 at 1 uM. The essentials: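 Kinase-panel screen using KINOMEscan technology, with 250–400 kinases per panel. Each compound was tested at a single concentration, and inhibition of each kinase was recorded. Selectivity was summarised as S(90), the fraction of kinases inhibited by more than 90%.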

Experiment [4] has as its target T1, Phosphatidylinositol 3-kinase C2 domain-containing subunit gamma (Homo sapiens) (UniProt O75747).
T1 sequence (whole entry): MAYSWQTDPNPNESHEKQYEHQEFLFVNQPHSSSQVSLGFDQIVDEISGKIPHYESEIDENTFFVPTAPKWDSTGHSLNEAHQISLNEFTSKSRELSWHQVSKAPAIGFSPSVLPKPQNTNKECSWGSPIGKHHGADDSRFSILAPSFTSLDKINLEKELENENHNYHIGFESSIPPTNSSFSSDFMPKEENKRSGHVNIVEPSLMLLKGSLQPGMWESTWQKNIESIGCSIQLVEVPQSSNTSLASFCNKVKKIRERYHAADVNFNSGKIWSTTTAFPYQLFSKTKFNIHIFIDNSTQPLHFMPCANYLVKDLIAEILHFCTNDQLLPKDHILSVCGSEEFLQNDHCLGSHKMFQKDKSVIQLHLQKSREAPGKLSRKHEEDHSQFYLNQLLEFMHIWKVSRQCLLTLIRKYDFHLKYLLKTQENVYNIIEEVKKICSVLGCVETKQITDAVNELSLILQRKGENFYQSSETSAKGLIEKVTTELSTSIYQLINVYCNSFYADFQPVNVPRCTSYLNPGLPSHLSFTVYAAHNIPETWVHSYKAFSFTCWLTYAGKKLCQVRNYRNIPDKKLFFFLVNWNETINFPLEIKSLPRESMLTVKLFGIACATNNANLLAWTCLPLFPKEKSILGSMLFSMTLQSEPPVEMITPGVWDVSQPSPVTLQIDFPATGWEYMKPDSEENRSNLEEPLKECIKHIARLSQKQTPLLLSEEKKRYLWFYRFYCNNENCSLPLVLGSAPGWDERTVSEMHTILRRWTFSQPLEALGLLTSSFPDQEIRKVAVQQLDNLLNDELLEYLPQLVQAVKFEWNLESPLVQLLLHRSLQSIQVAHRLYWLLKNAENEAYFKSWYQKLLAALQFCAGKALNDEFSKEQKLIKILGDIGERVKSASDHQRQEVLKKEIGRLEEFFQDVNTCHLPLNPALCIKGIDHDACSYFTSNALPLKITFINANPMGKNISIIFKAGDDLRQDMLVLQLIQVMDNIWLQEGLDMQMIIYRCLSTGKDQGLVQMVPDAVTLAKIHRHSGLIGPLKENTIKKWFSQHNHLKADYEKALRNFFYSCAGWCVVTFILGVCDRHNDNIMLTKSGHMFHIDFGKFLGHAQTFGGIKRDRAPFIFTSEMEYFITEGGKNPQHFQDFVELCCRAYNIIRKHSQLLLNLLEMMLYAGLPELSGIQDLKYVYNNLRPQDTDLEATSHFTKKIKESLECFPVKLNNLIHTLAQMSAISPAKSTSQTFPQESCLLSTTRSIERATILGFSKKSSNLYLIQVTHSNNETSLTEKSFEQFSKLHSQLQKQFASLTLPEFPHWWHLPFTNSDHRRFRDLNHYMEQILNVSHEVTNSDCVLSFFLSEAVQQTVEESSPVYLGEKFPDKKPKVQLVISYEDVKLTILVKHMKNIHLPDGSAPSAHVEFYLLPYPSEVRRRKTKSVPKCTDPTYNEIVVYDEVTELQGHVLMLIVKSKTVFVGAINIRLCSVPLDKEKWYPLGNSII
In words: Inhibition of PIK3C2G at 1 uM.

In experiment [5] the target is Serine/threonine-protein kinase 32C (Homo sapiens) (UniProt Q86UX6). In words: Inhibition of YANK3 at 1 uM.
The subject of experiment [6] is Tyrosine-protein kinase ABL1 (Homo sapiens), P00519 [T315I]. In words: Inhibition of ABL1 T315I mutant at 1 uM. Put shortly:
(§1)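 Ambit KINOMEscan screen at a single concentration across a 250–400 kinase panel, recorded as percent inhibition. Selectivity was expressed as S(90), the fraction of kinases inhibited >90%.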

Experiment [7] concerns the target Calcium/calmodulin-dependent protein kinase type II subunit beta (Homo sapiens) (UniProt Q13554). The experiment can be described thus: Inhibition of CAMK2B at 1 uM. The essentials:
as §1

For experiment [8], the target named is Cyclin-dependent kinase 19 (Homo sapiens) (UniProt Q9BWU1). In words: Inhibition of CDK11 at 1 uM.
Experiment [9] has as its target Receptor tyrosine-protein kinase erbB-3 (Homo sapiens) (UniProt P21860). In words: Inhibition of ERBB3 at 1 uM.
Experiment [10] deals with G protein-coupled receptor kinase 4 (Homo sapiens) (UniProt P32298). In words: Inhibition of GRK4 at 1 uM.
G protein-coupled receptor kinase 4 (Homo sapiens), sequence (P32298 whole entry, looked up): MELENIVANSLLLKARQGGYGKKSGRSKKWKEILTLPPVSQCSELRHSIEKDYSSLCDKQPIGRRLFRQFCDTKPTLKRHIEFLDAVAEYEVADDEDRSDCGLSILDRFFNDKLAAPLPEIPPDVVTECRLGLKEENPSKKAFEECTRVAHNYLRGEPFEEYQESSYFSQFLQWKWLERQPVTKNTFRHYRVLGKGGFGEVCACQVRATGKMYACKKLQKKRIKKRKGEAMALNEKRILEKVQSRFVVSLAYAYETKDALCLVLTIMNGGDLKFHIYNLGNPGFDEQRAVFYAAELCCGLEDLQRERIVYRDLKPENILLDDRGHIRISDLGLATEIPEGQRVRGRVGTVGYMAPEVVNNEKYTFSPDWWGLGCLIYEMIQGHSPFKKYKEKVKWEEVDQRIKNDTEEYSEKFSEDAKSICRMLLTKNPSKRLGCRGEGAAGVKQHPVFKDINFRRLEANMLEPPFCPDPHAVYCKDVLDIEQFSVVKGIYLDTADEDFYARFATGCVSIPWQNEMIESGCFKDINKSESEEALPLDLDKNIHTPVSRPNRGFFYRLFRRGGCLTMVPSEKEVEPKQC

Cyclin-dependent kinase 19 (Homo sapiens), sequence (Q9BWU1 whole entry): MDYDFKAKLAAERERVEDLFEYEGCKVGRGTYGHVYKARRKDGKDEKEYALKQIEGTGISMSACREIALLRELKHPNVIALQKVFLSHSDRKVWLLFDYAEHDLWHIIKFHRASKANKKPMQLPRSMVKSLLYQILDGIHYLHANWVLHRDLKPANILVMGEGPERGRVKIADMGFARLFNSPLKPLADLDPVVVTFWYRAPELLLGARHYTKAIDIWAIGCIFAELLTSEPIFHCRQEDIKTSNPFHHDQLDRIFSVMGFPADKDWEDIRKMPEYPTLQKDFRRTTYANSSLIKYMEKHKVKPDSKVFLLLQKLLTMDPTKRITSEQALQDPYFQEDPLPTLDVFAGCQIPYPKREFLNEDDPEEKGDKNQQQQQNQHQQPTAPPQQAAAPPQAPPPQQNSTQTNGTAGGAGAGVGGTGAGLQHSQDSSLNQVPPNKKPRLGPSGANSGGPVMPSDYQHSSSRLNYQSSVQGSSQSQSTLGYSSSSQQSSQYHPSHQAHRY
Receptor tyrosine-protein kinase erbB-3 (Homo sapiens), sequence (P21860 whole entry): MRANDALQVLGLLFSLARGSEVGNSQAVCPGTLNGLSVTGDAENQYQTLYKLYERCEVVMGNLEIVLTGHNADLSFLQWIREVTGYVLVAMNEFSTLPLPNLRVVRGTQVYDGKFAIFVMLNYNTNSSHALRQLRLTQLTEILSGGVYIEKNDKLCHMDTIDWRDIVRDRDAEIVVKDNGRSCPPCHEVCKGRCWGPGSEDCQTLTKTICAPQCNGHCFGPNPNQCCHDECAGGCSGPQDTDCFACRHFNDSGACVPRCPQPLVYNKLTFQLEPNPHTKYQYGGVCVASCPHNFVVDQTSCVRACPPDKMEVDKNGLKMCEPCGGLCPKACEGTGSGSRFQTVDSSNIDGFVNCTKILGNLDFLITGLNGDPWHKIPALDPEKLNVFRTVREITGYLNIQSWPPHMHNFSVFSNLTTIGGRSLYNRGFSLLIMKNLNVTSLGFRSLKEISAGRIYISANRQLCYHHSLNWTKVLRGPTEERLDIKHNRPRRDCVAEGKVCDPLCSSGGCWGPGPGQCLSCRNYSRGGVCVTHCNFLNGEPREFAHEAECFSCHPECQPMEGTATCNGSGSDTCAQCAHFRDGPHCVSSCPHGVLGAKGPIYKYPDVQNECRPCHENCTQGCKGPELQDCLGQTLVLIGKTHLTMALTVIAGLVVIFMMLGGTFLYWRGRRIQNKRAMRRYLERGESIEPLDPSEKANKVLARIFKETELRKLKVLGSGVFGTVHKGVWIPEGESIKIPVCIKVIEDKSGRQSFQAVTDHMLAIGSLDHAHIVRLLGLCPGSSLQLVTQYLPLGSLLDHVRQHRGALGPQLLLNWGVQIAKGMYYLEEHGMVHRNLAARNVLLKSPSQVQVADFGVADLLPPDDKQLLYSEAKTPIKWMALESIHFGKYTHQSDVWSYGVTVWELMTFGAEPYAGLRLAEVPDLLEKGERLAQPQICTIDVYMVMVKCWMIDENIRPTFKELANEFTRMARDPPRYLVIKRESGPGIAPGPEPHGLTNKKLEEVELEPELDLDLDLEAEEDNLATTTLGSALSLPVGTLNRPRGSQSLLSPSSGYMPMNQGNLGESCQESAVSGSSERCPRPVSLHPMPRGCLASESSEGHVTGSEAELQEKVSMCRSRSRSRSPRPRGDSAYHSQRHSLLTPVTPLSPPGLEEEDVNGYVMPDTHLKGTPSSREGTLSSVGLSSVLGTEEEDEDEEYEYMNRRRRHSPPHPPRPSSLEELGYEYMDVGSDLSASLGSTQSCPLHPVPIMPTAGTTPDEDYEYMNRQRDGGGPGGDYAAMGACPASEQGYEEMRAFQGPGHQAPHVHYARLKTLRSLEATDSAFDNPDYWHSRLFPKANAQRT
Mitogen-activated protein kinase kinase kinase 1 (Homo sapiens), sequence (Q13233 whole entry): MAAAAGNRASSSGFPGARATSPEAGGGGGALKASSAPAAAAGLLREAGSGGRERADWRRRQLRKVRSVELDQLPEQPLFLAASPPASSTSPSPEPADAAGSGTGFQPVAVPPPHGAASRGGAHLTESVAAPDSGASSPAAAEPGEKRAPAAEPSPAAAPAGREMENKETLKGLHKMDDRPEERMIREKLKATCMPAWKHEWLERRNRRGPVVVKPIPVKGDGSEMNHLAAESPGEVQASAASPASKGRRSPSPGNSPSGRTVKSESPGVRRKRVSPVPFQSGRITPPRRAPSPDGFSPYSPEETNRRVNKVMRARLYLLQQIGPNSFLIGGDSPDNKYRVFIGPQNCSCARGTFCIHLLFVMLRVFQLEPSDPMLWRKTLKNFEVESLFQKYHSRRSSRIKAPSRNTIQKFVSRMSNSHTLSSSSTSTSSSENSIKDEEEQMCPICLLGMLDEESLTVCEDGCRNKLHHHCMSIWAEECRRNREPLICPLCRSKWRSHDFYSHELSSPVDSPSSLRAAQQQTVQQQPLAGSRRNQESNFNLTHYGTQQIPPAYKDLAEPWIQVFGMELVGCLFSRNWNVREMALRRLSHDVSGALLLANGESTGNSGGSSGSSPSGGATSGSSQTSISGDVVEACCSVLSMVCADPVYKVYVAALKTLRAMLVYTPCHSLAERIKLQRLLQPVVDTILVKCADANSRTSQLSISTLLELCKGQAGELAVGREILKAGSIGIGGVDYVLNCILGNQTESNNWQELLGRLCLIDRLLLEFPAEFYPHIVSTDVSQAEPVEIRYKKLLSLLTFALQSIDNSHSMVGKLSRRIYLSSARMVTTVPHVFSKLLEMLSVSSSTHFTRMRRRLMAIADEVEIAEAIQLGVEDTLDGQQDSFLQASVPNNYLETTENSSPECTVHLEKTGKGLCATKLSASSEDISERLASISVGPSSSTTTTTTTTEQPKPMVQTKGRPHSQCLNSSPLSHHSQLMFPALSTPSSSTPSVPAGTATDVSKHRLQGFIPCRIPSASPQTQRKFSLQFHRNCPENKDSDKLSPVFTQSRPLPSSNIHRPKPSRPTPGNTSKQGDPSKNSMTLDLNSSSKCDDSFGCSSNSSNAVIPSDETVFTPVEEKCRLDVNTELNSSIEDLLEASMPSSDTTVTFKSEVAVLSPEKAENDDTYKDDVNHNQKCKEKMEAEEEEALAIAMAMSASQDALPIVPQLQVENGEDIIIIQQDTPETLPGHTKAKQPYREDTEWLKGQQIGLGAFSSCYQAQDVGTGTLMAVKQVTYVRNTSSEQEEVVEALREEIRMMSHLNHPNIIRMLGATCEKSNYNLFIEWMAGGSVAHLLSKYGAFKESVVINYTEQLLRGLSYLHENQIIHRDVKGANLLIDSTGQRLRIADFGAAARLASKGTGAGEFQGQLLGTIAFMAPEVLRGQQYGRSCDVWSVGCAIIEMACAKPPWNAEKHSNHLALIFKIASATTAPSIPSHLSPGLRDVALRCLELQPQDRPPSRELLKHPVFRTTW
Interleukin-1 receptor-associated kinase 1 (Homo sapiens), sequence (P51617 whole entry, looked up): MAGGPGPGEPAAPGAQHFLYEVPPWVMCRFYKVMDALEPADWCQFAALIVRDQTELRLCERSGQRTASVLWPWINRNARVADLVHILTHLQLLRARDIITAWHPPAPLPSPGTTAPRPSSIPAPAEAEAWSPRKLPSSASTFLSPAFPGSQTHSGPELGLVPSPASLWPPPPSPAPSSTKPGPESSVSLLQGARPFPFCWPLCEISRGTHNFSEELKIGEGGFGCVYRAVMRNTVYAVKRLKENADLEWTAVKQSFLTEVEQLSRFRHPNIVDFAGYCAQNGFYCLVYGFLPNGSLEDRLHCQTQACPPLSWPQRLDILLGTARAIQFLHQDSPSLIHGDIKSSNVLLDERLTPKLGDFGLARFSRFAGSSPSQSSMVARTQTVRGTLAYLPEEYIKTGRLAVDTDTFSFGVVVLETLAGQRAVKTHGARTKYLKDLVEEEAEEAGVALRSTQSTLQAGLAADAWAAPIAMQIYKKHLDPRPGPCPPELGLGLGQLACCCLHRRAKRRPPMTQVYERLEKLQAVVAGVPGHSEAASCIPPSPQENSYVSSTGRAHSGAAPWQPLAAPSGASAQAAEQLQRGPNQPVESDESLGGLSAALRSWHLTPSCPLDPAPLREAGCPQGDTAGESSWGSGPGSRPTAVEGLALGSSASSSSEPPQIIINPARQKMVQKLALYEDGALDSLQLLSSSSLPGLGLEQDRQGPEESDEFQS

For the compound `FC(F)(F)c1ccc(Cl)cc1CN1CCNc2ncc(-c3ccnc(N4CCNCC4)c3)cc21`, the inhibition in [1], in [2], in [3], in experiment [4], in [5] and in [6] was under 50% each time. Also, the inhibition in experiment [7], in experiment [8], in experiment [9] and in experiment [10] was under 50% in each case.

For the compound `CN1CCN(c2ccc(-c3cnc4c(c3)N(Cc3cc(Cl)ccc3Cl)CCN4)cn2)CC1`, the inhibition in experiment [1], in [2], in [3], in [4], in [5] and in experiment [6] was under 50% throughout. The inhibition in experiment [7], in experiment [8], in experiment [9] and in [10] was under 50% each time.

With `COC1CCN(C(=O)c2ccc(-c3cnc4c(c3)N(Cc3cc(Cl)ccc3C(F)(F)F)CCN4)cc2)CC1`, the inhibition in [3], in experiment [5], in [6] and in experiment [7] was under 50% throughout.

For the compound `O=C(c1ccc(-c2cnc3c(c2)N(Cc2cc(Cl)ccc2C(F)(F)F)CCN3)cc1)N1CCCCC1`, the inhibition in experiment [3], in experiment [5], in experiment [6] and in [7] was under 50% each time.

For `O=C(O)c1ccc(-c2cnc3c(c2)N(Cc2cc(Cl)ccc2C(F)(F)F)CCN3)cc1`, the inhibition in experiment [3], in [5] and in experiment [7] was under 50% each time.

Take `CN1CCN(c2ccc(-c3cnc4c(c3)N(Cc3cc(F)ccc3F)CCN4)cn2)CC1`: the inhibition is under 50% in experiment [1]; under 50% in experiment [2]; under 50% in experiment [3]; under 50% in [4]; under 50% in experiment [5]; 80.4% in experiment [6]. Moreover, the inhibition in experiment [7], in [8], in [9] and in [10] was under 50% in each case.

With `O=C(c1ccc(-c2cnc3c(c2)N(Cc2cc(Cl)ccc2C(F)(F)F)CCN3)cc1)N1CCC(N2CCCC2)CC1`, the inhibition in experiment [3] is under 50%; in experiment [5], under 50%; in experiment [6] it was 83.2%; in [7], under 50%.

On to `CN1CCN(c2ccc(-c3cnc4c(c3)N(Cc3c(F)ccc(F)c3Cl)CCN4)cn2)CC1`, for which the inhibition in experiment [1] is under 50%; in experiment [2], under 50%; in experiment [3] it was under 50%; in [4], under 50%; in [5], under 50%; in experiment [6] it was 95%. Moreover, the inhibition in experiment [7], in [8], in experiment [9] and in experiment [10] was under 50% throughout.

Regarding `CC(=O)N1CCN(c2cc(-c3cnc4c(c3)N(Cc3cc(Cl)ccc3C(F)(F)F)CCN4)ccn2)CC1`, the inhibition in [1], in experiment [2], in experiment [3], in [4], in [5] and in [6] was under 50% in each case. In addition, the inhibition in [7], in experiment [8], in experiment [9] and in experiment [10] was under 50% in each case.

Consider `CN1CCN(c2ccc(-c3cnc4c(c3)N(Cc3cc(Cl)ccc3C(F)(F)F)CCN4)cn2)CC1`, for which the inhibition in experiment [1], in experiment [2], in experiment [3], in experiment [4], in [5] and in experiment [6] was under 50% throughout. The inhibition in [7], in experiment [8], in [9] and in experiment [10] was under 50% throughout.

These data come from ChEMBL document CHEMBL1165965, “Synthesis and structure-activity relationships of 1,2,3,4-tetrahydropyrido[2,3-b]pyrazines as potent and selective inhibitors of the anaplastic lymphoma kinase” (Bioorg Med Chem, 2010).
